Source: PubChem (several laboratories)
This is a sample that favours compounds with a hit; in the whole collection about 4.1% have one here.
MC4R antagonist: blocks human MC4R cAMP signaling | inhibition, % at 6.5 µM | MC4R-expressing cells, MTII-stimulated cAMP, LANCE TR-FRET | hit rate 0.48% among 360,000;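 active = inhibition above its plate's cutoff, the mean of tested wells on that plate plus 3 SD, cut at about 29% in these data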;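 also: 0% = Melanotan II alone and 100% = Melanotan II plus saturating MCL0020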
Target sequence (P32245 whole entry, looked up): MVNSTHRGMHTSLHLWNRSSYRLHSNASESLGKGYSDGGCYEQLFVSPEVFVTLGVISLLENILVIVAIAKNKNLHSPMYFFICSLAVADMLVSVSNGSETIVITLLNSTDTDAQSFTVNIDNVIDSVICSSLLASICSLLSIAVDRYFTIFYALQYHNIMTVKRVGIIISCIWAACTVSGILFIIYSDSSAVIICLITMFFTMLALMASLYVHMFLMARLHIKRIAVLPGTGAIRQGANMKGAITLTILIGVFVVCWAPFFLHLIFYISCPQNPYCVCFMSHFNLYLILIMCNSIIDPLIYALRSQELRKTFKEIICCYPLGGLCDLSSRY
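Material: U2OS-MC4R stable cell line | Reagent: Melanotan II challenge after compound preincubation | Doses: One concentration, 6.5 µM nominal | Incubation: 30-min compound preincubation, 1-h Melanotan II challenge, 1-h detection, room temperature | Signal: TR-FRET cAMP assay | Replicates: One well per compound, no replicates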
MPTP inh: inhibitors of mitochondrial permeability transition pore | hit rate 1.4% among 360,000 | inhibition, % at 10 µM | isolated mouse mitochondria, Ca2+ swelling absorbance, 30 min;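 active = inhibition of 50% or more, scaled per plate between neutral and stimulator controls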;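 also: 0% = DMSO wells given calcium and 100% = 1 mM EGTA wells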
SMARCA2 activ: activators of SMARCA2 function; MG213 cells, MMTV-luciferase reporter, dexamethasone, overnight; activation, % at 9.1 µM; hit rate 1% among 370,000; in the data active = activation above about 7.8%;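 also: 0% = vehicle wells and 100% = reference activator wells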
ATG4B inh: ATG4B (human) cysteine protease inhibition; Q9Y4P1; inhibition, % at 8.33 µM; hit rate 0.51% among 340,000; ATG4B cleavage of LC3-PLA2, NBD-HPC fluorescence, 1 h; in the data active = inhibition above about 40%
MC4R ag barr: agonists of human melanocortin 4 receptor (MC4R) beta-arrestin; P32245; U2OS MC4R beta-arrestin complementation, luminescence; percent of melanotan II response, DMSO zero; activation, % at 8.9 µM; hit rate 0.98% among 360,000; AID 540308;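 active = activation above a per-plate cutoff, the mean activation of sample wells on that plate plus 3 SD, cut at about 8% in these data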
SMARCA2 act conf: SMARCA2 activation, confirmation screen; shares compounds with SMARCA2 activ; activation, % at 9.1 µM; MG213 cells, MMTV-luciferase with dexamethasone, luminescence, overnight; MG213 cells expressing E1A, Rb sequestered; DMSO wells 0%, reference activator 100%; hit rate 30% among 3,500; AID 652260;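 active = activation above its plate's cutoff, the mean activation of tested wells plus 3 SD, cut at about 7.9% in these data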
GAL4-VP16 Luc: counter-screen for SMARCA2 activators: GAL4-VP16 luciferase reporter activation. hit rate 41% among 3,500. activation, % at 9.1 µM. HEK293 GAL4-VP16 pG5luc reporter, luciferase luminescence; scaled: DMSO wells 0%, SAHA wells 100%. shares compounds with SMARCA2 activ;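 active = activation above the solvent-only control well mean plus 3 SD, averaged across control plates, cut at about 5.2% in these data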
Numbers without * were called inactive; / = not tested or not shown.

SMILES	MC4R antagonist	MPTP inh	SMARCA2 activ	ATG4B inh	MC4R ag barr	SMARCA2 act conf	GAL4-VP16 Luc
C/C(=N\N=c1/sc2ccccc2n1C)c1ccccn1	-4.9	0.5	8.1*	-16.1	-2.9	4.3	7.5*
CCOc1ccc(NC(=O)C2C3CCC4C(CCC32)C4(Cl)Cl)cc1 (stereo unspecified)	2.6	0.5	0.0	-0.8	-0.1	/	/
COC(=O)C1=C(C)N(Cc2ccc(Br)cc2)C(=S)NC1c1cccc(F)c1 (stereo unspecified)	/	/	-5.6	/	/	/	/
CCCN(CCC)C(=O)C1CCCN(S(=O)(=O)c2ccc3c(c2)oc(=O)n3C)C1 (stereo unspecified)	4.2	-2.1	10.3*	-6.2	0.3	1.8	0.2
CC(=O)Nc1cccc(OCCOc2cccc([N+](=O)[O-])c2)c1	-1.6	1.4	-3.7	5.5	-1.4	/	/
CCN(C)c1ccc(/C=N\n2nnnc2N)cc1	-7.2	-0.5	12.3*	-6.0	-1.3	7.6	14.9*
Cc1nc(-c2ccc([N+](=O)[O-])cc2)sc1C(=O)O	-3.8	-2.4	9.6*	6.1	7.6	6.2	1.2
COc1ccc(OC)c2sc(N(CCCN(C)C)C(=O)CCS(=O)(=O)c3ccccc3)nc12	-6.3	-1.7	9.9*	0.0	-2.8	-15.4	-0.8
Cc1ccc(-c2cc(C(=O)NN=Cc3cccc4ccccc34)[nH]n2)cc1C	/	/	-5.4	/	/	/	/
CCN(CC)c1ccc(NC(=O)c2cccc(C)c2OC)c(C)c1	7.6	-0.4	8.2*	5.7	-1.1	14.2*	4.2
O=C(N[C@H](C(=O)N1CCC[C@H]1C(=O)NC1CCCC1)C1CCCCC1)c1ccc(Cl)c(Cl)c1	/	/	-2.7	/	/	/	/
O=C(COC(=O)/C=C/c1c(F)cccc1Cl)NCC1CCCO1 (stereo unspecified)	2.3	1.4	-0.7	4.4	-0.1	/	/
O=C(Nc1ccc(F)cc1)OCc1cn(Cc2ccccc2Cl)nn1	/	/	0.9	/	/	/	/
O=C(/C=C/Nc1cccc(C(F)(F)F)c1)c1ccco1	-9.8	-1.4	8.7*	8.9	3.2	9.2*	8.5*
Cc1nc(-c2cccc(NC(=O)c3cccc(S(=O)(=O)N4CCCC4)c3)c2)cs1	15.8	0.4	-1.3	-4.5	-0.9	/	/
O=C(Nc1ccccn1)C(=O)Nc1ccccn1	-3.8	1.1	10.7*	-8.5	-0.4	6.1	8.5*
O=C(Nc1cccnc1)c1cccc(S(=O)(=O)N2CCc3ccccc32)c1	-1.5	-1.0	-5.0	-10.8	1.4	/	/
CCOC1=C2[C@@H](CN(S(=O)(=O)c3ccc(C)cc3)[C@H]2c2cccc3ccccc23)[C@H]2C(=O)N(c3ccccc3)C(=O)[C@H]2C1	/	-0.3	1.2	/	/	/	/
COCCCNC(=O)/C=C/c1ccc(Cl)cc1	2.6	-1.8	12.4*	-6.6	0.1	3.0	0.9
Cc1cccn2cc(-c3c[nH]c4ccccc34)nc12	-11.4	2.8	16.6*	-12.9	-1.9	6.0	10.4*
COP(N)(=O)C(CC(C)C)NC(=O)OCc1ccccc1 (stereo unspecified)	/	/	0.2	/	/	/	/
Cc1cc2c(c(=O)o1)[C@@]1(C(=O)N(C)c3ccccc31)C1=C(CC(C)(C)CC1=O)O2	/	/	-8.1	/	/	/	/
CC(CCOC1=NS(=O)(=O)c2ccccc21)NC(=O)C(=O)Nc1ccccc1 (stereo unspecified)	10.7	1.4	2.3	-10.1	-1.5	/	/
COC(=O)C[C@@H]1CC[C@@H]2[C@@H](COc3ccc(NC(=O)Nc4ccc(F)cc4)cc3C(=O)N2C)O1	/	/	-3.3	/	/	/	/
COc1ccccc1-c1nc(=S)c(C(C)=O)c(C)[nH]1	8.8	1.5	12.4*	0.9	-0.8	-1.4	1.6
O=C(CN1C(=O)CSc2ccccc21)NC1CCCC1	13.0	-1.7	8.3*	-7.5	0.3	-0.5	0.2
O=C(Nc1ccc2c(c1)OCO2)C1Cc2c(-c3ccccc3Oc3ccccc3)ccnc2O1 (stereo unspecified)	2.8	3.2	-8.4	/	-1.9	/	/
CC(=O)Nc1nnc(COc2ccccc2)s1	-2.3	0.6	8.4*	-13.7	1.1	3.5	2.6
Cc1ccc(N2C(S)=C(C#N)C(=O)NC2c2cccs2)cc1 (stereo unspecified)	17.3	-1.1	8.0*	0.7	-2.1	2.2	0.4
O=C(N/N=C/c1ccc(Br)s1)c1ccccn1	-6.1	2.9	10.6*	1.6	-3.1	14.2*	9.0*
